Results: ChEMBL document CHEMBL4130355, “Development of a series of novel 4-anlinoquinazoline derivatives possessing quinazoline skeleton: Design, synthesis, EGFR kinase inhibitory efficacy, and evaluation of anticancer activities in vitro” (Eur J Med Chem, 2017)

What was measured:
HepG2 [1] = assay: Induction of apoptosis in human HepG2 cells after 48 hrs by AnnexinV-FITC/propidium iodide double staining-based flow cytometry; type: functional, cell-based
A549 [2] = assay: Antiproliferative activity against human A549 cells at 10 uM after 48 hrs by MTT assay relative to control; type: functional
Outline: (§1)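 MTT assay in triplicate wells. Cells (2 × 10^3/well) were attached 24 h, then treated at 0.1, 1, 10, 50 or 100 µM for 24, 48 or 72 h. MTT added for 4 h, SDS solubilisation, absorbance at 570/650 nm. Inhibition = 1 − (OD treated − blank)/(OD control − blank). Reported as mean ± SD of three independent experiments.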

HepG2 [3] = assay: Antiproliferative activity against human HepG2 cells after 72 hrs by MTT assay; type: functional, cell-based; conditions: HepG2, 72 h
HepG2 [4] = assay: Antiproliferative activity against human HepG2 cells at 10 uM after 48 hrs by MTT assay realtive to control; type: functional; outline: as §1
HepG2 [5] = assay: Induction of apoptosis in human HepG2 cells assessed as early apoptotic cells at 5 uM after 48 hrs by Annexin V-FITC/propidium iodide double staining-based flow cytometry (reference value: 8.7%); type: functional
HepG2 [6] = assay: Cell cycle arrest in human HepG2 assessed as accumulation at S phase at 2.5 uM after 48 hrs by propidium iodide-staining based flow cytometry (reference value: 21.46%); type: functional
Outline: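 HepG2 cells at 5.0 × 10^5/well were grown 24 h, then treated at 0, 2.5, 5.0 or 10.0 µM for 48 h alongside medium-only wells. Cells fixed in 70% ice-cold ethanol for ≥24 h, treated with RNase A at 37 °C for 30 min, then stained with propidium iodide for 30 min at 4 °C in the dark. DNA content read by flow cytometry. Average of at least three experiments.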

HepG2 [7] = assay: Antiproliferative activity against human HepG2 cells at 100 uM after 24 hrs by MTT assay realtive to control; type: functional; outline: as §1
HepG2 [8] = assay: Induction of apoptosis in human HepG2 cells assessed as intracellular free Ca2+ levels at 10 uM after 48 hrs by FL1 channel/FACS analysis (reference value: 14.2%); type: functional
Outline: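 HepG2 seeded at 5.0 × 10^5 cells/mL, 24 h at 37 °C in 5% CO2, then treated 48 h (2.5–20 µM). Harvested cells were washed in ice-cold PBS and loaded with 4 µM Fluo-3/AM for 30 min. After trypsinizing, they were washed twice and resuspended in HEPES, and fluorescence was measured in the FL-1 channel by flow cytometry. Values are averages of at least three independent experiments.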

HepG2 [9] = assay: Induction of apoptosis in human HepG2 cells assessed as early apoptotic cells at 10 uM after 48 hrs by Annexin V-FITC/propidium iodide double staining-based flow cytometry (reference value: 8.7%); type: functional
HepG2 [10] = assay: Induction of apoptosis in human HepG2 cells assessed as viable cells at 5 uM after 48 hrs by Annexin V-FITC/propidium iodide double staining-based flow cytometry (reference value: 86.4%); type: functional; conditions: HepG2, 48 h, read-out: Activity
HepG2 [11] = assay: Induction of apoptosis in human HepG2 cells assessed as viable cells at 10 uM after 48 hrs by Annexin V-FITC/propidium iodide double staining-based flow cytometry (reference value: 86.4%); type: functional; conditions: HepG2, 48 h, read-out: Activity
HepG2 [12] = assay: Antiproliferative activity against human HepG2 cells at 1 uM after 48 hrs by MTT assay realtive to control; type: functional; outline: as §1
A549 [13] = assay: Antiproliferative activity against human A549 cells at 10 uM after 72 hrs by MTT assay relative to control; type: functional; outline: as §1

With `COc1cc2c(Nc3ccc(C#N)cc3)ncnc2cc1OCCCN1CCC(c2ccccc2)CC1` the Activity (HepG2 [1]) was “Dose-dependent effect”, the Activity (A549 [2]) was 13.5% and the IC50 (HepG2 [3]) was 4.61 to 5.29 µM. For the same molecule, the Activity (HepG2 [4]) was 55.6%, the Activity (HepG2 [5]) was 80.7% and the Activity (HepG2 [6]) was 22.44%. The Activity (HepG2 [7]) was 101%, the Activity (HepG2 [8]) was 48.9% and the Activity (HepG2 [9]) was 98.6%. The viability at 5 µM (HepG2 [10]) was 17.3%, the viability at 10 µM (HepG2 [11]) was 1.3% and the Activity (HepG2 [12]) was 8.6%. It also gave an Activity (A549 [13]) of 34.1%.
